Here are results for 3 compounds from ChEMBL document CHEMBL1781992, “A novel monocarbonyl analogue of curcumin, (1E,4E)-1,5-bis(2,3-dimethoxyphenyl)penta-1,4-dien-3-one, induced cancer cell H460 apoptosis via activation of endoplasmic reticulum stress signaling pathway” (J Med Chem, 2011).

In assay [1] the test system is NCI-H460. The assay can be described thus: Induction of apoptosis in human NCI-H460 cells assessed as non-viable necrotic cells at 20 uM after 6 hrs by annexinV-propidium iodide staining based flow cytometric analysis relative to control. The assay is classed as functional. Put shortly: (§1)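 H460 cells plated for 6 h, then treated with 5, 10 or 20 μM. Cells washed, trypsin-EDTA detached and resuspended in PBS, then stained with annexin V and propidium iodide plus RNase and 0.1% Triton X-100 for 30 min at 37 °C before flow cytometry. Figure legend gives 6 h incubation.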

Assay [2] concerns NCI-H460. The assay can be described thus: Cytotoxicity against human NCI-H460 cells assessed as reduction of cell viability at 5 to 30 uM after 24 hrs by CellTiter-Glo analysis. The assay is classed as functional, cell-based. Put shortly:
(§2)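 H460 cells (5 × 10^3/well) seeded overnight, then given fresh medium containing compound from DMSO stock (final 5, 10, 20 μM; 2.5–30 μM in the figure) for 24 h. Viability measured with CellTiter-Glo and expressed as percent of vehicle-treated cells; Student's t test.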

In assay [3] the test system is NCI-H460. The assay can be described thus: Induction of apoptosis in human NCI-H460 cells at 5 to 30 uM after 24 hrs by flow cytometric analysis. The assay is classed as functional, cell-based.
The subject of assay [4] is NCI-H460. The assay can be described thus: Induction of ATF-4 protein expression level in human NCI-H460 cells at 5 to 20 uM after 6 hrs by Western blot analysis. It is filed as functional, cell-based. Put shortly:
(§3)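 H460 cells exposed to 20 μM for varying times, or to a range of concentrations for 6 h. ATF-4 and XBP-1 protein measured by Western blot with actin as loading control.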

In assay [5] the test system is NCI-H460. The assay can be described thus: Induction of XBP-1 protein expression level in human NCI-H460 cells at 5 to 20 uM after 6 hrs by Western blot analysis. The assay is classed as functional, cell-based. Put shortly: as §3
Assay [6] deals with NCI-H460. Put plainly: Induction of apoptosis in human NCI-H460 cells at 20 uM after 6 hrs by flow cytometric analysis. It is filed as functional. The method, boiled down:
as §1

Assay [7] relates to NCI-H460. The assay can be described thus: Cytotoxicity against human NCI-H460 cells after 72 hrs by MTT assay. The assay is classed as functional, cell-based. The settings on record: NCI-H460, 72 h. Put shortly: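 H460 cells grown in RPMI 1640 with 5% FBS at 37 °C, 10% CO2, treated 24 h after seeding. Compounds in DMSO diluted into medium at final 100, 33.3, 11.1 and 3.7 μg/mL for 72 h. MTT (5 mg/mL in 0.9% NaCl) added for 3 h, formazan dissolved in DMSO and read at 570 nm; IC50 derived.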

Assay [8] concerns NCI-H460. Put plainly: Induction of GRP78 mRNA expression in human NCI-H460 cells at 5 to 20 uM after 3 hrs by real time quantitative PCR analysis. It is filed as functional, cell-based. The method, boiled down: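 H460 cells treated across a concentration range for 3 h. GRP78 mRNA quantified by RT-qPCR, normalized to β-actin and expressed as percent of vehicle.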
In assay [9] the test system is NCI-H460. Put plainly: Induction of GRP78 protein expression in human NCI-H460 cells at 5 to 20 uM after 3 hrs by Western blot analysis. The assay is classed as functional, cell-based. The method, boiled down: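 H460 cells treated for 3 h; GRP78 protein detected by Western blot with actin as loading control.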
Assay [10] concerns NCI-H460. Put plainly: Induction of CHOP mRNA expression in human NCI-H460 cells at 20 uM after 12 hrs by real time quantitative PCR analysis. It is filed as functional, cell-based. The method, boiled down: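 H460 cells exposed to a concentration range for 6 or 12 h. CHOP mRNA measured by RT-PCR/qPCR and normalized to β-actin.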
For assay [11], the system named is NCI-H460. The assay can be described thus: Induction of CHOP protein expression in human NCI-H460 cells at 20 uM after 6 to 24 hrs by Western blot analysis. It is filed as functional, cell-based. The method, boiled down: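 H460 cells treated for 6–24 h, or across a range of concentrations. CHOP protein measured by Western blot, densitometry expressed as percent of control; Student's t test.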

Assay [12] concerns the target Transcription factor Jun (Homo sapiens) (UniProt P05412). Put plainly: Induction of c-Jun phosphorylation in human NCI-H460 cells at 20 uM after 12 hrs by Western blot analysis. It is filed as cell-based. The method, boiled down: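 H460 cells cultured in RPMI 1640 with 5% heat-inactivated FBS at 37 C, 10% CO2; exposed to 20 μM for a time course. Lysed at 0 C in Tris-HCl pH 7.4 buffer with NP40, SDS, and protease/phosphatase inhibitors. Phospho-c-Jun detected by Western blot with chemiluminescence, actin as loading control; band density quantified.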

Assay [13] deals with NCI-H460. The assay can be described thus: Decrease in p53 expression in human NCI-H460 cells at 20 uM after 12 hrs by Western blot analysis. The assay is classed as functional, cell-based. The method, boiled down: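 H460 cells exposed to 20 μM for varying times, or to a range of concentrations for 12 h. Lysates made in Tris-HCl pH 7.4/NaCl/NP40/SDS buffer with protease and phosphatase inhibitors, then probed for p53 by Western blot with chemiluminescent detection; bands quantified by densitometry.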

The test system of assay [14] is NCI-H460. The assay can be described thus: Induction of apoptosis in human NCI-H460 cells assessed as activation of caspase 3 activity at 20 uM after 24 hrs by Western blot analysis. It is filed as functional, cell-based.
The test system of assay [15] is NCI-H460. The assay can be described thus: Induction of apoptosis in human NCI-H460 cells assessed as activation of caspase 9 activation at 20 uM after 24 hrs by Western blot analysis. The assay is classed as functional, cell-based.
Assay [16] has as its system NCI-H460. Put plainly: Cytotoxicity against human NCI-H460 cells assessed as reduction of cell viability at 5 to 20 uM after 24 hrs by CellTiter-Glo analysis. The assay is classed as functional, cell-based. The method, boiled down: as §2
The subject of assay [17] is NCI-H460. The assay can be described thus: Cytotoxicity against human NCI-H460 cells assessed as cell viability at 20 uM after 24 hrs by CellTiter-Glo analysis. It is filed as functional. The settings on record: NCI-H460, 24 h, read-out: Activity. The method, boiled down:
as §2

Assay [18] deals with NCI-H460. The assay can be described thus: Induction of apoptosis in human NCI-H460 cells assessed as viable cells at 5 uM after 6 hrs by annexinV-propidium iodide staining based flow cytometric analysis relative to control. The assay is classed as functional. The settings on record: NCI-H460, 6 h, read-out: Activity. The method, boiled down:
as §1

The subject of assay [19] is NCI-H460. Put plainly: Induction of apoptosis in human NCI-H460 cells assessed as early apoptotic cells at 5 uM after 6 hrs by annexinV-propidium iodide staining based flow cytometric analysis relative to control. It is filed as functional. The method, boiled down:
as §1

For assay [20], the system named is NCI-H460. The assay can be described thus: Induction of apoptosis in human NCI-H460 cells assessed as late apoptotic cells at 5 uM after 6 hrs by annexinV-propidium iodide staining based flow cytometric analysis relative to control. The assay is classed as functional. Put shortly: as §1
The test system of assay [21] is NCI-H460. Put plainly: Induction of apoptosis in human NCI-H460 cells assessed as non-viable necrotic cells at 5 uM after 6 hrs by annexinV-propidium iodide staining based flow cytometric analysis relative to control. It is filed as functional. Put shortly:
as §1

Assay [22] concerns NCI-H460. The assay can be described thus: Induction of apoptosis in human NCI-H460 cells assessed as viable cells at 10 uM after 6 hrs by annexinV-propidium iodide staining based flow cytometric analysis relative to control. The settings on record: NCI-H460, 6 h, read-out: Activity. The assay is classed as functional. Put shortly:
as §1

Assay [23] has as its system NCI-H460. Put plainly: Induction of apoptosis in human NCI-H460 cells assessed as early apoptotic cells at 10 uM after 6 hrs by annexinV-propidium iodide staining based flow cytometric analysis relative to control. The assay is classed as functional. The method, boiled down:
as §1

Assay [24] concerns NCI-H460. Put plainly: Induction of apoptosis in human NCI-H460 cells assessed as late apoptotic cells at 10 uM after 6 hrs by annexinV-propidium iodide staining based flow cytometric analysis relative to control. It is filed as functional. Put shortly: as §1
In assay [25] the test system is NCI-H460. The assay can be described thus: Induction of apoptosis in human NCI-H460 cells assessed as non-viable necrotic cells at 10 uM after 6 hrs by annexinV-propidium iodide staining based flow cytometric analysis relative to control. The assay is classed as functional. Put shortly: as §1
In assay [26] the test system is NCI-H460. Put plainly: Induction of apoptosis in human NCI-H460 cells assessed as viable cells at 20 uM after 6 hrs by annexinV-propidium iodide staining based flow cytometric analysis relative to control. As to conditions: NCI-H460, 6 h, read-out: Activity. The assay is classed as functional. Put shortly:
as §1

In assay [27] the test system is NCI-H460. Put plainly: Induction of apoptosis in human NCI-H460 cells assessed as early apoptotic cells at 20 uM after 6 hrs by annexinV-propidium iodide staining based flow cytometric analysis relative to control. The assay is classed as functional. Put shortly:
as §1

In assay [28] the test system is NCI-H460. The assay can be described thus: Induction of apoptosis in human NCI-H460 cells assessed as late apoptotic cells at 20 uM after 6 hrs by annexinV-propidium iodide staining based flow cytometric analysis relative to control. The assay is classed as functional. Put shortly: as §1

Active and inactive are the calls of the source. The rule behind the calls is not given here.

Chain of Transcription factor Jun (Homo sapiens) (P05412 whole entry): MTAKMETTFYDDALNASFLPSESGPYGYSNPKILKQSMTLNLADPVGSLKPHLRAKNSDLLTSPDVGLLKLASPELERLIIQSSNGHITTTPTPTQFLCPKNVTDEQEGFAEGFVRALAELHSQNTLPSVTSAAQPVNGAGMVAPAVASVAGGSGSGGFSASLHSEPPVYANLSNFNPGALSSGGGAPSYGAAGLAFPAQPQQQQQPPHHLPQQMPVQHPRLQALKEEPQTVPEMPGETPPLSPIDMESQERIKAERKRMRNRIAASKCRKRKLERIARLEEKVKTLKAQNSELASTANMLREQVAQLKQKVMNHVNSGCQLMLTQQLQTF

As to `COc1cc(/C=C/C(=O)CC(=O)/C=C/c2ccc(O)c(OC)c2)ccc1O` [CURCUMIN], the Activity in the assay with NCI-H460 [1] is on record as 0.32%; with NCI-H460 [6], 12.02%; with NCI-H460 [19] it was 7.97%; in the assay on NCI-H460 [20] it was 3.66%; in the assay with NCI-H460 [21], 0.46%; in the assay with NCI-H460 [23], 8.57%. Moreover, the Activity with NCI-H460 [24] is on record as 2.06%; in the assay with NCI-H460 [25], 0.23%; with NCI-H460 [27], 12.02%; in the assay on NCI-H460 [28], 4.06%. Further, the result in the assay with NCI-H460 [2], with NCI-H460 [3], in the assay with NCI-H460 [4], in the assay with NCI-H460 [5], in the assay with NCI-H460 [8] and in the assay on NCI-H460 [9] was inactive. Also, the result (in the assay with NCI-H460 [10]; in the assay with NCI-H460 [11]; in assay [12]; in the assay with NCI-H460 [13]; with NCI-H460 [14]; in the assay with NCI-H460 [15]) was inactive. Also, in the assay with NCI-H460 [16], the result was inactive. In the assay with NCI-H460 [7], this compound registered an IC50 of 20.3 µM. Further, the figures for the viability at 20 µM with NCI-H460 [17] and in the assay on NCI-H460 [26] were 70% and 83.6%, respectively. For the same compound, the viability at 5 µM in the assay with NCI-H460 [18] is 87.9%. Moreover, the viability at 10 µM with NCI-H460 [22] was determined as 89.2%.

In the assay with NCI-H460 [7], `CN(C)CCCOc1ccc(/C=C2\CC/C(=C\c3ccc(OCCCN(C)C)cc3)C2=O)cc1` gave an IC50 of 8.31 µM.

In the assay with NCI-H460 [7], `O=C(/C=C/c1ccccc1Br)/C=C/c1ccccc1Br` registered an IC50 of 5.78 µM.
